Converted amounts (≈) assume the structure as drawn.
What was measured:
[1] = Intrinsic clearance in NMRI mouse liver microsomes at 2.5 uM; format: ADME, Microsome
Summary of the method: (§1)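 Liver microsomes (0.5 mg/mL) of human, Wistar rat or NMRI mouse; compound 2.5 μM initial, incubated for various times. Intrinsic clearance (mL/min·g liver) taken as rate of compound consumption under first-order conditions, Clint = Vmax/KM or V/S when S ≪ KM.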

[2] = Drug uptake in mouse brain at 30 mg/kg, po; format: ADME, organism-based; conditions: in vivo, read-out: Drug uptake
Summary of the method: (§2)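 Mice dosed orally at 30 mg/kg; plasma, brain and unbound plasma concentrations measured.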

[3] = target: Metabotropic glutamate receptor 2 (Homo sapiens, UniProt Q14416); assay: Positive allosteric modulation of human mGluR2 expressed in human Chem1 cells assessed as increase in glutamate-induced intracellular calcium influx preincubated for 30 mins followed by glutamate addition by calcium-5 dye based fluorometric assay; format: functional, cell-based
Metabotropic glutamate receptor 2, sequence (Q14416 whole entry): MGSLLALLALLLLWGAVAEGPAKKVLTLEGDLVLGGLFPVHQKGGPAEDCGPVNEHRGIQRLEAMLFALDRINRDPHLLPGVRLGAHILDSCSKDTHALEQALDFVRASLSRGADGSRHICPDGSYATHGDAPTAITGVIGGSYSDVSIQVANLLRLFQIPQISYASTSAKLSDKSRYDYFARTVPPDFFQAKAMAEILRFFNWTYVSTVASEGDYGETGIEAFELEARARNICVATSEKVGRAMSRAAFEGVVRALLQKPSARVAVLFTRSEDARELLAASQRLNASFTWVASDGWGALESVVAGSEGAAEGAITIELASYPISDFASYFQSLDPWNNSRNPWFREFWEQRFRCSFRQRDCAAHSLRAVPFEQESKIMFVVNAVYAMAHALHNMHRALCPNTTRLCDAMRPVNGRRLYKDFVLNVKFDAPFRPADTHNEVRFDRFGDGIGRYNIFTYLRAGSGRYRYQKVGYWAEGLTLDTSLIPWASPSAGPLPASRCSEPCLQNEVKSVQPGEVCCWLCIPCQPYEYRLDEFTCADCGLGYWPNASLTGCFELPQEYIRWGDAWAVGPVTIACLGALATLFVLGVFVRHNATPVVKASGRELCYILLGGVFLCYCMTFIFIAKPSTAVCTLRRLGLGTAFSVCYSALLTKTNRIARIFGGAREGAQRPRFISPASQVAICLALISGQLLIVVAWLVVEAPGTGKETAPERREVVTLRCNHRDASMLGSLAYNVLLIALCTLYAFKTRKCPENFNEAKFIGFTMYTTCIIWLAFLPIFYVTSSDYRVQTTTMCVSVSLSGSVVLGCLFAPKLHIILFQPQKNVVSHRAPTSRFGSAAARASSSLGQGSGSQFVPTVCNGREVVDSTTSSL
Summary of the method: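 Chem-1 cells stably expressing human mGlu2, 30000 cells/well, overnight at 37 °C. Loaded with Calcium 5 dye (30 min, 37 °C) in buffer with GPT/pyruvate, washed, then compound or vehicle 30 min at 37 °C. Glutamate at EC5-EC20 added after 20 s baseline; fluorescence 485/525 nm read 40 s. ΔF/F from multiple wells; sigmoid fits give EC50, three independent experiments. Final DMSO 1%.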

Mus musculus [4] = assay: Antipsychotic activity in ip dosed ddY mouse assessed as inhibition of PCP-induced hyperlocomotion pretreated followed by PCP addition measured after 60 mins by passive infrared sensor method; format: functional
Summary of the method: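 Male ddY mice, 6 weeks old, acclimated 60 min in test cage, dosed i.p., then immediately PCP 2.5 mg/kg s.c.; locomotor activity recorded 60 min by passive infrared sensor system; ED50 reported.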

[5] = Intrinsic clearance in human liver microsomes at 2.5 uM; format: ADME, Microsome; summary of the method: as §1
[6] = Unbound plasma concentration in mouse at 30 mg/kg, po; format: ADME, organism-based; conditions: in vivo; summary of the method: as §2
[7] = Plasma concentration in mouse at 30 mg/kg, po; format: ADME, organism-based; conditions: in vivo; summary of the method: as §2
[8] = Intrinsic clearance in Wistar rat liver microsomes at 2.5 uM; format: ADME, Microsome; summary of the method: as §1
[9] = Lipophilicity, log D of the compound at pH 7.4; format: physicochemical; conditions: buffer
Cytochrome P450 1A2 = target: T1, Cytochrome P450 1A2 (Homo sapiens, UniProt P05177); assay: Inhibition of CYP1A2 (unknown origin); format: ADME
T1 sequence (P05177 whole entry): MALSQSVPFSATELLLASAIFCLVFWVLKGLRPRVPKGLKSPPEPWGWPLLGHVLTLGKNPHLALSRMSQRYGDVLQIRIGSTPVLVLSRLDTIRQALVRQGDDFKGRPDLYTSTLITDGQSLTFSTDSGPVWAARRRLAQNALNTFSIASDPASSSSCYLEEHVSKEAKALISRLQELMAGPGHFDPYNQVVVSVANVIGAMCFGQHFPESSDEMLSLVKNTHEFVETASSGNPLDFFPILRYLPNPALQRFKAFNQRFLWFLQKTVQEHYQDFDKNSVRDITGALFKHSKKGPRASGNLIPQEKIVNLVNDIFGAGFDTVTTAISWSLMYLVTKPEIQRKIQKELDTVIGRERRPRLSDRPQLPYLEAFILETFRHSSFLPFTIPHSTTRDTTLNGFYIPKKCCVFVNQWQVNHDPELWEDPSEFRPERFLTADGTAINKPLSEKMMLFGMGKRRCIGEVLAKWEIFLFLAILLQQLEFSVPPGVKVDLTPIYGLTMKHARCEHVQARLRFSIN

[10] = Protein binding in rat plasma; format: ADME, cell-free; conditions: read-out: PPB (converted)
[11] = Protein binding in mouse plasma; format: ADME, cell-free; conditions: read-out: PPB (converted)
Cytochrome P450 2D6 = Cytochrome P450 2D6 (Homo sapiens, UniProt P10635); assay: Inhibition of CYP2D6 (unknown origin); format: ADME
Cytochrome P450 2D6, sequence (P10635 whole entry): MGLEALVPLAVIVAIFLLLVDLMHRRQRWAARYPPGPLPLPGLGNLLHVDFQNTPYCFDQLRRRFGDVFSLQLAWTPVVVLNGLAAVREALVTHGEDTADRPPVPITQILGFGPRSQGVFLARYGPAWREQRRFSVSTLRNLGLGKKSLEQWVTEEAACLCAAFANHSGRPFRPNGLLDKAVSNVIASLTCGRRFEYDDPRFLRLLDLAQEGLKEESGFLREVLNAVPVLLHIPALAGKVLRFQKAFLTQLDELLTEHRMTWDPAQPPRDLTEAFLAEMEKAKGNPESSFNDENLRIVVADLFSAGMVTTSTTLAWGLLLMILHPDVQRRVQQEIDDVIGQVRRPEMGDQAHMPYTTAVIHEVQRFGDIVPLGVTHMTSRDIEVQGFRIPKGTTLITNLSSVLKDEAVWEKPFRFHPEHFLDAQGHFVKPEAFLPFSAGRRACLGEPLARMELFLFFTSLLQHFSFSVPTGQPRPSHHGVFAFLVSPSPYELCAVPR

[12] = target: T2, Nuclear receptor subfamily 1 group I member 2 (Homo sapiens, UniProt O75469); assay: Activation of PXR (unknown origin) assessed as CYP induction; format: ADME
T2 sequence (O75469 whole entry): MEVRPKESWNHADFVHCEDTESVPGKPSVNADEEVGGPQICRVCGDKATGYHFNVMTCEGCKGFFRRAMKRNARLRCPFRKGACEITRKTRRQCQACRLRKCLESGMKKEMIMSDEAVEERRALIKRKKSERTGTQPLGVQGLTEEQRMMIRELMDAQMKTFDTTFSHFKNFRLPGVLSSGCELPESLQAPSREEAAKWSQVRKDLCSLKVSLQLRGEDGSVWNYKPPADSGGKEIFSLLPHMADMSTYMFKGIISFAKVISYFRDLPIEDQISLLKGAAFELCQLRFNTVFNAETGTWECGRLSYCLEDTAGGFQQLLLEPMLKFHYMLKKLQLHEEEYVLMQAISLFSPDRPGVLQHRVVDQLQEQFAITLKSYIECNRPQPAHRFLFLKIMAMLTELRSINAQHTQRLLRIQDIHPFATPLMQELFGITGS

Cytochrome P450 3A4 = Cytochrome P450 3A4 (Homo sapiens, UniProt P08684); assay: Inhibition of CYP3A4 (unknown origin); format: ADME
Cytochrome P450 3A4, sequence (P08684 whole entry): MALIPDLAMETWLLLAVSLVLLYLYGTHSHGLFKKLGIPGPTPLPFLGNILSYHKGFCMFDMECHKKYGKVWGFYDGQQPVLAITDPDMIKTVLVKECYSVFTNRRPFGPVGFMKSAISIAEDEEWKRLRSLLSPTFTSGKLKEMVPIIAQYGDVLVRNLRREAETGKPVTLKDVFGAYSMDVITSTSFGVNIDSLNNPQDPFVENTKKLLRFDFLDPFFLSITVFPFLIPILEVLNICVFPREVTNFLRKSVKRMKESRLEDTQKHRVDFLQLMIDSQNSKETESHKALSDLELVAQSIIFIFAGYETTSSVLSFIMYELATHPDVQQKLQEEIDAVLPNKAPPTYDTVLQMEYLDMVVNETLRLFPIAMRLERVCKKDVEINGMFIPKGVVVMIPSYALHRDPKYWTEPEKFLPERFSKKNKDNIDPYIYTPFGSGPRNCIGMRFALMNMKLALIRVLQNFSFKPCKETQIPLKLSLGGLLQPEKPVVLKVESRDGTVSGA

Homo sapiens = species: Homo sapiens; assay: Binding affinity to sodium channel site 2 (unknown origin) at 10 uM relative to control
[13] = Kinetic aqueous solubility of the compound in pH 7.4 solution; format: physicochemical; conditions: aqueous pH 7.4 solution, read-out: Kinetic_solubility
[14] = target: T3, Androgen receptor (Homo sapiens) (UniProt P10275); assay: Binding affinity to AR (unknown origin) at 10 uM relative to control
T3 sequence (whole entry): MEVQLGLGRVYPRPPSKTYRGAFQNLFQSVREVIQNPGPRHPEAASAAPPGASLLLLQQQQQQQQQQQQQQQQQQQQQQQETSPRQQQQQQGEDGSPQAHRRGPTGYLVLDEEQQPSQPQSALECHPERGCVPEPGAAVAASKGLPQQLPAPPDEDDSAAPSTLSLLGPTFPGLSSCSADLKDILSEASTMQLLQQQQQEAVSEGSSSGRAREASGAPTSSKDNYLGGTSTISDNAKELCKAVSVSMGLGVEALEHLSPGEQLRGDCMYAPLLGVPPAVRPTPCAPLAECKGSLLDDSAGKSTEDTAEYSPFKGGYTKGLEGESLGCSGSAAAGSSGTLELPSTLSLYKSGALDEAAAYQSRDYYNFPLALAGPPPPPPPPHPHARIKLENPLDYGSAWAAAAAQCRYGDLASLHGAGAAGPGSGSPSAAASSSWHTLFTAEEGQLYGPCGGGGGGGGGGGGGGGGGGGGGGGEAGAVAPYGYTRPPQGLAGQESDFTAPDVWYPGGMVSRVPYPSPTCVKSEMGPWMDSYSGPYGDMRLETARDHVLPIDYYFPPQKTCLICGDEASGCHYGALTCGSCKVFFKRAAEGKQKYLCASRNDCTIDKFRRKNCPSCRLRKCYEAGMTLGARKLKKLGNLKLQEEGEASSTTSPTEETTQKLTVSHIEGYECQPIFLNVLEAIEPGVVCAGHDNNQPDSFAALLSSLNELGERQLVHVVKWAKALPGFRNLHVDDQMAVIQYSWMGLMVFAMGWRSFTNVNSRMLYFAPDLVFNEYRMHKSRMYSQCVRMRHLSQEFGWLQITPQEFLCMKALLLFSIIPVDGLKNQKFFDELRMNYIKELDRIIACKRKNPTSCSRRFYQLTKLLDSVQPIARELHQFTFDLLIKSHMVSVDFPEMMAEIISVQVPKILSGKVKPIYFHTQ

Cytochrome P450 2C9 = Cytochrome P450 2C9 (Homo sapiens, UniProt P11712); assay: Inhibition of CYP2C9 (unknown origin); format: ADME
Cytochrome P450 2C9, sequence (P11712 whole entry): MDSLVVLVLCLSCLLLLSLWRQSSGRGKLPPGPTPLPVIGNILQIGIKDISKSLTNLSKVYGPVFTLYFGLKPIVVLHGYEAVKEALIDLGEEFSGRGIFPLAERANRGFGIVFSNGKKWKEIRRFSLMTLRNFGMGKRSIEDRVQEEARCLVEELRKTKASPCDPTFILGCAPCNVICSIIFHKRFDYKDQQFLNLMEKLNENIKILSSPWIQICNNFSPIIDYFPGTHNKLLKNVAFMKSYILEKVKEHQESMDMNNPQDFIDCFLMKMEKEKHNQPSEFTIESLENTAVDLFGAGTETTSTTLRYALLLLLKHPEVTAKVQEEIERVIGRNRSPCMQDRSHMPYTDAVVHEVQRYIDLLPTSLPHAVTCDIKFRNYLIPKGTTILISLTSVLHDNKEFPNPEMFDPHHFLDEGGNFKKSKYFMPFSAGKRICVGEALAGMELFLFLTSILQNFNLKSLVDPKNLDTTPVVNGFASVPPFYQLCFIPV

Mus musculus [15] = assay: Inhibition of DOI-induced head twitches in ip dosed ddY mouse pretreated for 20 mins followed by DOI addition measured after 8 mins; format: functional
Summary of the method: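 Male ddY mice, 6 weeks old, dosed i.p. 20 min before DOI 0.75 mg/kg s.c.; head twitches counted in transparent cylinder from 10 to 18 min after DOI.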

Intrinsic clearance [1] [mL/min/g] | concentration [2] [µM] | EC50 [3] [nM] | Intrinsic clearance [5] [mL/min/g] | Cp(f) [6] [µM] | concentration [7] [µM] | Intrinsic clearance [8] [mL/min/g] | logD [9] | IC50 (Cytochrome P450 1A2) [nM] | fraction unbound [10] | fraction unbound [11] | IC50 (Cytochrome P450 2D6) [nM] | MEC [12] [µM] | IC50 (Cytochrome P450 3A4) [nM] | Activity (Homo sapiens) [%] | solubility kinetic [13] [µg/mL] | Activity [14] [%] | IC50 (Cytochrome P450 2C9) [nM] | Structure (SMILES) | ED50 (Mus musculus [4]) [mg/kg] | ED50 (Mus musculus [15]) [mg/kg]
3.8 | 7.1 | 6 | 0.1 | 0.081 | 20 | 0.4 | – | – | – | – | – | – | – | – | – | – | – | Fc1cc(Cl)ccc1-c1ccc(Cn2nnc3c(Br)cccc32)cn1 | 47 | –
3.4 | 1.4 | 50 | 0.01 | 0.015 | 2 | 0.8 | 5.48 | > 10000 | 0.006 | 0.008 | > 10000 | 7.7 | > 10000 | 50 | 3 (≈ 8.86 µM) | 77 | 6600 | Fc1cc(Cl)ccc1-c1ccc(Cn2nnc3ccccc32)cn1 | > 100 | –
1.4 | 13.1 | 148 | 0.3 | 1.75 | 12.1 | 0.3 | 3.08 | > 10000 | 0.1 | 0.145 | > 10000 | 7 | > 10000 | – | 409 (≈ 1700 µM) | – | > 10000 | FC(F)(F)c1cccc2c1nnn2CC1CC1 | 57.6 | 29.7
0.7 | – | 68 | 0.1 | – | – | 0.5 | – | – | – | – | – | – | – | – | – | – | – | Fc1ccc2c(c1)nnn2Cc1ccc(-c2ccc(Cl)cc2F)nc1 | – | –
7.7 | – | 70 | 1.3 | – | – | 0.6 | – | – | – | – | – | – | – | – | – | – | – | Brc1cccc2c1nnn2CC1CC1 | – | –
15.3 | – | 10 | 11.9 | – | – | 16.2 | – | – | – | – | – | – | – | – | – | – | – | Brc1cccc2c1nnn2CC1CCCCC1 | – | –

From ChEMBL document CHEMBL4308828, “Fragment Based Optimization of Metabotropic Glutamate Receptor 2 (mGluR2) Positive Allosteric Modulators in the Absence of Structural Information” (J Med Chem, 2018)
